Source: ChEMBL document CHEMBL5108089, “Structure-based discovery of potent inhibitors of Axl: design, synthesis, and biological evaluation” (RSC Med Chem, 2022)

Legend:
[1] = Metabolic stability in rat liver microsomes assessed as half-life preincubated for 10 mins followed by NADPH addition and measured upto 60 mins by LC-MS/MS analysis; type: ADME, Microsome; settings: time < 70 min
[2] = Metabolic stability in rat liver microsomes assessed as intrinsic clearance preincubated for 10 mins followed by NADPH addition and measured upto 60 mins by LC-MS/MS analysis; type: ADME, Microsome; settings: time < 70 min, read-out: CLH
[3] = Metabolic stability in human liver microsomes assessed as half-life preincubated for 10 mins followed by NADPH addition and measured upto 60 mins by LC-MS/MS analysis; type: ADME, Microsome; settings: time < 70 min
[4] = Metabolic stability in human liver microsomes assessed as intrinsic clearance preincubated for 10 mins followed by NADPH addition and measured upto 60 mins by LC-MS/MS analysis; type: ADME, Microsome; settings: time < 70 min, read-out: CLH
[5] = Intrinsic clearance in human; type: ADME
[6] = Intrinsic clearance in rat; type: ADME
[7] = target: Tyrosine-protein kinase JAK2 (Homo sapiens, UniProt O60674); test: Inhibition of human JAK2 using KTFCGTPEYLAPEVRREPRILSEEEQEMFRDFDYIADWC as substrate incubated for 40 mins in the presence of [gamma33P]ATP by scintillation counting analysis
Summary of the method: (§1)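 Human kinase, radiometric: incubated in 8 mM MOPS pH 7.0, 0.2 mM EDTA, 10 mM magnesium acetate with [γ-33P]-ATP; started by Mg/ATP mix, 40 min at room temperature, stopped with phosphoric acid to 0.5%. Spotted on P30 filtermat, washed 4×4 min in 0.425% phosphoric acid and once in methanol, dried, scintillation counted.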

[8] = target: T1, Tyrosine-protein kinase receptor UFO (Homo sapiens, UniProt P30530); test: Inhibition of human Axl using KKSRGDYMTMQIG as substrate incubated for 40 mins in the presence of [gamma33P]ATP by scintillation counting analysis
T1 sequence (P30530 whole entry): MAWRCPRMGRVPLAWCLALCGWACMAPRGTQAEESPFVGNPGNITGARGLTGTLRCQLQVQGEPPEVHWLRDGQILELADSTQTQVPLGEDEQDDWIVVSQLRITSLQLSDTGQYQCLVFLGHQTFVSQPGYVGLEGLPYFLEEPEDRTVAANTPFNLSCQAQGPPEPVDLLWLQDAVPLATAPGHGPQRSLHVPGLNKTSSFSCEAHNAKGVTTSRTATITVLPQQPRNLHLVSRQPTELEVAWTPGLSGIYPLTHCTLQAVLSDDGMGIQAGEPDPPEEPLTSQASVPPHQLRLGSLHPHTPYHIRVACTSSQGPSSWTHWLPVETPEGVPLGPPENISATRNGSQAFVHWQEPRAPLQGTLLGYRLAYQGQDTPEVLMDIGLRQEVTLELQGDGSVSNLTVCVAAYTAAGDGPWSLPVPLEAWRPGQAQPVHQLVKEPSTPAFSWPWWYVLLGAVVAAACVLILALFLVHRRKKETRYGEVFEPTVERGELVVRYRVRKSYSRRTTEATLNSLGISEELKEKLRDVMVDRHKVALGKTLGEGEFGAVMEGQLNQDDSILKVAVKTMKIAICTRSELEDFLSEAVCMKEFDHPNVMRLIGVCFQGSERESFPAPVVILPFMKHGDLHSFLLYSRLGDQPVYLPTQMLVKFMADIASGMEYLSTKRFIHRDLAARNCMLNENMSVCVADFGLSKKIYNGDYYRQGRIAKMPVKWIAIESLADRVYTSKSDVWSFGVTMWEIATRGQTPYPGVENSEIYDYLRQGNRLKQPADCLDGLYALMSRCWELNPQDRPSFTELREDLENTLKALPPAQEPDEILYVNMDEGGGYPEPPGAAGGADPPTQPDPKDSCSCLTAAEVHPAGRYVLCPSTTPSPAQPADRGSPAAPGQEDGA

Aurora kinase B = Aurora kinase B (Homo sapiens, UniProt Q96GD4); test: Inhibition of human Aurora B using AKRRRLSSLRA as substrate incubated for 40 mins in the presence of [gamma33P]ATP by scintillation counting analysis; summary of the method: as §1
[9] = target: ALK tyrosine kinase receptor (Homo sapiens, UniProt Q9UM73); test: Inhibition of human ALK using KKKSPGEYVNIEFG as substrate incubated for 40 mins in the presence of [gamma33P]ATP by scintillation counting analysis; summary of the method: as §1
[10] = AUC (0 to last) in Sprague-Dawley rat at 1 mg/kg, iv measured upto 24 hrs by LC-MS/MS analysis; type: ADME, organism-based; design: dose 1 mg/kg, time < 24 hrs, route iv; settings: in vivo
[11] = Half-life in Sprague-Dawley rat at 1 mg/kg, iv measured upto 24 hrs by LC-MS/MS analysis; type: ADME, organism-based; settings: in vivo
[12] = Clearance in Sprague-Dawley rat at 1 mg/kg, iv measured upto 24 hrs by LC-MS/MS analysis; type: ADME, organism-based; settings: in vivo
[13] = Cmax in Sprague-Dawley rat at 1 mg/kg, iv measured upto 24 hrs by LC-MS/MS analysis; type: ADME, organism-based; design: time < 24 hrs, dose 1 mg/kg, route iv; settings: in vivo
[14] = Half-life in Sprague-Dawley rat at 5 mg/kg, po measured upto 24 hrs by LC-MS/MS analysis; type: ADME, organism-based; settings: in vivo
[15] = AUC (0 to last) in Sprague-Dawley rat at 5 mg/kg, po measured upto 24 hrs by LC-MS/MS analysis; type: ADME, organism-based; design: dose 5 mg/kg, time < 24 hrs, route po; settings: in vivo
[16] = Cmax in Sprague-Dawley rat at 5 mg/kg, po measured upto 24 hrs by LC-MS/MS analysis; type: ADME, organism-based; design: dose 5 mg/kg, time < 24 hrs, route po; settings: in vivo
[17] = Oral bioavailability in Sprague-Dawley rat at 5 mg/kg measured upto 24 hrs by LC-MS/MS analysis; type: ADME, organism-based; settings: in vivo

ALK tyrosine kinase receptor, sequence (Q9UM73 whole entry): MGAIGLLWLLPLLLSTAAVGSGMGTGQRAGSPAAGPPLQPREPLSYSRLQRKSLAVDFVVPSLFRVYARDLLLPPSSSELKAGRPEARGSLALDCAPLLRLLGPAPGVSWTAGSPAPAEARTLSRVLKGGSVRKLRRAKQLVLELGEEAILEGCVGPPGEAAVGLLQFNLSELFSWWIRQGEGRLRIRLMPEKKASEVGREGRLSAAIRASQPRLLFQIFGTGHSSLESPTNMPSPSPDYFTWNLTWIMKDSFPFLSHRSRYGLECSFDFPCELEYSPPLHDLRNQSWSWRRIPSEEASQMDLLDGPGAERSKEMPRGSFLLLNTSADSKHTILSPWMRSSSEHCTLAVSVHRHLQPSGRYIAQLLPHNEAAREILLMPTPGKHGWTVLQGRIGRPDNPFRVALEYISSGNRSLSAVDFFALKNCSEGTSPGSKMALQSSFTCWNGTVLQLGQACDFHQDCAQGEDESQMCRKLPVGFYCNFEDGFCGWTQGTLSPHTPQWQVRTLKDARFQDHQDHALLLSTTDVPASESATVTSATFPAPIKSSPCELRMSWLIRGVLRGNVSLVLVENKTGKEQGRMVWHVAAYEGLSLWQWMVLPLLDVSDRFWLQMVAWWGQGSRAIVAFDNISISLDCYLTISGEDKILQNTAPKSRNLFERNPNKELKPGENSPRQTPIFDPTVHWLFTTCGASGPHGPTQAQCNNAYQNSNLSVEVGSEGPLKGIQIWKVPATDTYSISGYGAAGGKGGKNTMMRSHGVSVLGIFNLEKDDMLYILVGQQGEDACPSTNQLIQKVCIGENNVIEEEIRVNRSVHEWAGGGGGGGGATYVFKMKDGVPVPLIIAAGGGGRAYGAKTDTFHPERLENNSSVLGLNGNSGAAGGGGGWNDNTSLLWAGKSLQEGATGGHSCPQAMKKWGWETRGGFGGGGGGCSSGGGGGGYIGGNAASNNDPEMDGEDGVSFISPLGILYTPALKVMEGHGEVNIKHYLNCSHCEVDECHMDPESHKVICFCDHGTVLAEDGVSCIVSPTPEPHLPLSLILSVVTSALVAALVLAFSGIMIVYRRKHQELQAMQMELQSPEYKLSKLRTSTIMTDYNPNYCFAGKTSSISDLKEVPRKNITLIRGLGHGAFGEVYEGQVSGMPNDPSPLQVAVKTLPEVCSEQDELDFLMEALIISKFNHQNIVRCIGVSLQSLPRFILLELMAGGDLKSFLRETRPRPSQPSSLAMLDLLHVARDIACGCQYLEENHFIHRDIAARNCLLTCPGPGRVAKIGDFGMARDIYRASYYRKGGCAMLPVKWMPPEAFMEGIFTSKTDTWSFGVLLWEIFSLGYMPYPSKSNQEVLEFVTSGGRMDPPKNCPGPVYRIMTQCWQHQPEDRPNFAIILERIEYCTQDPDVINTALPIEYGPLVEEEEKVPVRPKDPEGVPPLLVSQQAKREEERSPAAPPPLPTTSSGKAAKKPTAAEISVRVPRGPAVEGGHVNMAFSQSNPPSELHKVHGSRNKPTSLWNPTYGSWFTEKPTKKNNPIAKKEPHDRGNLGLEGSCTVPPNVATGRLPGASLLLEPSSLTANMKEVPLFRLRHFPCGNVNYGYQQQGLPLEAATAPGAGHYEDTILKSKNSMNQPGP
Tyrosine-protein kinase JAK2, sequence (O60674 whole entry): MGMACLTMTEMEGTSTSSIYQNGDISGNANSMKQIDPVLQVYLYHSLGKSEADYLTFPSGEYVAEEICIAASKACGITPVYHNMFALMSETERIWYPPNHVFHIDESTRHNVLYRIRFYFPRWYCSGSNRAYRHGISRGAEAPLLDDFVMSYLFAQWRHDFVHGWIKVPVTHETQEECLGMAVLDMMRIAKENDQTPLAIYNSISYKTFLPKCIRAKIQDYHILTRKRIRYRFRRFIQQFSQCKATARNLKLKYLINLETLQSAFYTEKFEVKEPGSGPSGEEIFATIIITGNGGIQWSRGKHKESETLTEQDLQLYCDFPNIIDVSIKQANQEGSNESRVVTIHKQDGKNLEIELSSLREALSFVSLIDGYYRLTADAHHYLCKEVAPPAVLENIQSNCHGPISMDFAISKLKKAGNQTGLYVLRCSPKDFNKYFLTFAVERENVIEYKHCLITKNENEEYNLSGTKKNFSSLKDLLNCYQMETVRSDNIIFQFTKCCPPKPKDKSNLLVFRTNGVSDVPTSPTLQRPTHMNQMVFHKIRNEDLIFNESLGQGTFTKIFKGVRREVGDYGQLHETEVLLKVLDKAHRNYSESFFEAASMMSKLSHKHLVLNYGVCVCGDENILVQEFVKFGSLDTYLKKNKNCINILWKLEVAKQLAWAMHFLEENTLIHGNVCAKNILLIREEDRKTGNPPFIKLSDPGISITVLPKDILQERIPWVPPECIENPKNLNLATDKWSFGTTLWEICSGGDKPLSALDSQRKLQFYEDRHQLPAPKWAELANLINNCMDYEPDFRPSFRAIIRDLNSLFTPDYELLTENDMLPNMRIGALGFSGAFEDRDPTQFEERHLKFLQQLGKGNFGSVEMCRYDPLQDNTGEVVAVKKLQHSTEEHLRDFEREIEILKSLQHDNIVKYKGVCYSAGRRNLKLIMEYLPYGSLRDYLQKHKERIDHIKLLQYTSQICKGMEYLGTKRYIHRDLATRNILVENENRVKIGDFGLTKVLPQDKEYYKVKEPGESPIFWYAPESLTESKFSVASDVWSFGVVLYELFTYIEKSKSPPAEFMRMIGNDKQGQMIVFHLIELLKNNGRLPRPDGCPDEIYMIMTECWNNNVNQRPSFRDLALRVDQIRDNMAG
Aurora kinase B, sequence (Q96GD4 whole entry): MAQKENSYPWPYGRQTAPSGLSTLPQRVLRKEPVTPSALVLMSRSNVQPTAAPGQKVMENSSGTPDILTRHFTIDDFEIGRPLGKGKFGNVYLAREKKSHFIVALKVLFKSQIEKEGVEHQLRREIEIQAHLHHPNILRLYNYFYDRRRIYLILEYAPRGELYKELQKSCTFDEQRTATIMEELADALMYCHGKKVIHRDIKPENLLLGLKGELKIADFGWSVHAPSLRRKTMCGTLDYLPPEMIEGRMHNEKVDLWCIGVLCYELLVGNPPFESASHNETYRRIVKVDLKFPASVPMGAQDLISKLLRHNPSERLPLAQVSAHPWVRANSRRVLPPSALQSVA

SMILES: CN1CCC(N(C)c2ccc(Nc3ncc(Cl)c(Nc4ccccc4-c4ncn(C)n4)n3)cc2)CC1
- half-life [1]: 15.4 min
- CLint scaled [2]: 162 mL/min/kg
- half-life [3]: 74.2 min
- CLint scaled [4]: 23.4 mL/min/kg
- CLint scaled [5]: 11 mL/min/kg
- CLint scaled [6]: 41.2 mL/min/kg

SMILES: CN1CC2CN(C(=O)c3ccc(Nc4ncc(Cl)c(Nc5ccccc5S(=O)(=O)N(C)C)n4)cc3)CC2C1 (stereo not drawn)
- half-life [1]: 7.3 min
- CLint scaled [2]: 339 mL/min/kg
- half-life [3]: 4.4 min
- CLint scaled [4]: 393 mL/min/kg
- CLint scaled [5]: 19.6 mL/min/kg
- CLint scaled [6]: 47.5 mL/min/kg

SMILES: Cc1nc(-c2ccccc2Nc2nc(Nc3ccc(CN4CCN(C)CC4)cc3)ncc2Cl)n[nH]1
- IC50 [7]: 0.13 µM
- IC50 [8]: 0.011 µM
- IC50 (Aurora kinase B): 0.004 µM
- IC50 [9]: 0.5 µM

SMILES: CC(=O)N1CCc2ccc(Nc3ncc(Cl)c(Nc4ccccc4S(=O)(=O)N(C)C)n3)cc2C1
- half-life [1]: 2.3 min
- CLint scaled [2]: 1090 mL/min/kg
- half-life [3]: 1.82 min
- CLint scaled [4]: 953 mL/min/kg
- CLint scaled [5]: 20.3 mL/min/kg
- CLint scaled [6]: 52.5 mL/min/kg

SMILES: CN1CCC(Oc2ccc(Nc3ncc(Cl)c(Nc4ccccc4-c4nnn(C)n4)n3)cc2)CC1
- half-life [1]: 6.4 min
- CLint scaled [2]: 389 mL/min/kg
- half-life [3]: 36.2 min
- CLint scaled [4]: 48 mL/min/kg
- CLint scaled [5]: 14.5 mL/min/kg
- CLint scaled [6]: 48.3 mL/min/kg

SMILES: CN1CCN(Cc2ccc(Nc3ncc(Cl)c(Nc4ccccc4S(=O)(=O)N(C)C)n3)cc2)CC1 [DUBERMATINIB]
- half-life [1]: 4.3 min
- AUClast [10]: 187 ng·h/mL
- CLint scaled [2]: 582 mL/min/kg
- half-life [11]: 106 min
- half-life [3]: 2.7 min
- CLint scaled [4]: 646 mL/min/kg
- clearance [12]: 82.8 mL/min/kg
- Cmax [13]: 89.8 ng/mL
- CLint scaled [5]: 20.1 mL/min/kg
- half-life [14]: 176 min
- CLint scaled [6]: 50.4 mL/min/kg
- AUClast [15]: 158 ng·h/mL
- Cmax [16]: 46.8 ng/mL
- bioavailability [17]: 21.5%

SMILES: CC(=O)N1CCN(c2ccc(Nc3ncc(Cl)c(Nc4ccccc4-c4ncn(C(C)C)n4)n3)cc2)CC1
- half-life [1]: 153 min
- AUClast [10]: 497 ng·h/mL
- CLint scaled [2]: 16.2 mL/min/kg
- half-life [11]: 89.4 min
- half-life [3]: 156 min
- CLint scaled [4]: 11.2 mL/min/kg
- clearance [12]: 32.5 mL/min/kg
- Cmax [13]: 337 ng/mL
- CLint scaled [5]: 7.2 mL/min/kg
- half-life [14]: 79.2 min
- CLint scaled [6]: 12.5 mL/min/kg
- AUClast [15]: 661 ng·h/mL
- Cmax [16]: 169 ng/mL
- bioavailability [17]: 26.6%

SMILES: CN1CCc2ccc(Nc3ncc(Cl)c(Nc4ccccc4S(=O)(=O)N(C)C)n3)cc2C1
- half-life [1]: 2.4 min
- IC50 [8]: 0.014 µM
- CLint scaled [2]: 1040 mL/min/kg
- half-life [3]: 2.4 min
- CLint scaled [4]: 720 mL/min/kg
- CLint scaled [5]: 20.1 mL/min/kg
- CLint scaled [6]: 52.4 mL/min/kg
